Reference: publication PMC3477254 (ACS chemical biology, 2012)
Entries after “also recorded” stand apart in the source; their conditions may differ.

Assays:
[1] = tested on: cardiac troponin T (cTNT) alternative splicing in COS7 cells; experiment: cTNT mini-gene splicing control; format: cell-based; settings: 500 µM; splicing not regulated by Sam68
Method in brief: (§1)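 COS7 cells were co-transfected with the 60 CGG-repeat mini-gene and a PLEKHH2 or cTNT mini-gene, whose splicing is not under Sam68 control. Compound treatment and RT-PCR followed the same procedure: medium with test compound for 16–24 h, total RNA extraction, reverse transcription, 25–30 PCR cycles, then gel separation and quantification of the splice isoforms.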

[2] = tested on: SMN2 exon 7 alternative splicing in COS7 cells; experiment: SMN2 pre-mRNA splicing by RT-PCR in FXTAS cell model; format: cell-based
Method in brief: (§2)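 COS7 cells were grown in DMEM with 10% FBS and GlutaMax. At 90–95% confluency they were transfected with equal amounts of a plasmid carrying 60 CGG repeats and an SMN2 or Bcl-x mini-gene. About 5 h later, medium containing test compound replaced the transfection mix. After 16–24 h, total RNA was extracted with on-column DNase digestion. Roughly 300 ng was reverse transcribed and 150 ng went to PCR for 25–30 cycles. Isoforms were gel-separated, imaged and quantified.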

r(CGG)12 = experiment: Competition dialysis, r; format: binding; settings: 2 µM RNA, 0.7 µM ligand
Method in brief: (§3)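 2 µM RNA or DGCR8Δ protein was placed in dialysis units (MWCO 2,000) immersed in 0.7 µM ligand. Two buffer-only units were tracked by absorbance to confirm equilibration. SDS was then added to 1% final, and absorbance gave total ligand inside the units and free ligand in the dialysate. Bound ligand was calculated as total minus free.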

[3] = tested on: PLEKHH2 alternative splicing in COS7 cells; experiment: PLEKHH2 mini-gene splicing control; format: cell-based; settings: 500 µM; splicing not regulated by Sam68
Method in brief: as §1

[4] = tested on: Bcl-x exon 2 alternative splicing in COS7 cells; experiment: Bcl-x pre-mRNA splicing by RT-PCR in FXTAS cell model; format: cell-based
Method in brief: as §2

r(CGG)12-DGCR8Δ complex = experiment: TR-FRET protein displacement assay; format: biochemical
[5] = tested on: r(CGG)^exp nuclear foci in COS7 cells; experiment: FISH assay of r; format: cell-based; settings: COS7 cells expressing r(CGG)60 and GFP
Method in brief: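 COS7 cells on coverslips were co-transfected with r(CGG)60 and GFP plasmids, then treated with test compound. Cells were fixed in 4% paraformaldehyde for 15 min and permeabilized with 0.5% Triton X-100. They were prehybridized for 30 min in 2X SSC/40% formamide, then hybridized for 2 h with a (CCG)8-Cy3 DNA probe. After DAPI counterstaining, cells were imaged by confocal or fluorescence microscopy; only GFP-positive cells were scored for nuclear foci.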

[6] = target: RNA containing one 5’CGG/3’GGC motif (1x1 nucleotide GG internal loop); experiment: RNA-binding assay via Hoechst 33258 dye displacement; settings: competition with Hoechst 33258 (1 µM), RNA 1 µM
Method in brief: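 RNA was annealed at 60 °C for 5 min in phosphate buffer (8 mM Na₂HPO₄ pH 7.0, 185 mM NaCl, 0.1 mM EDTA, BSA), then slow-cooled. Titrating RNA into 1000 nM Hoechst 33258 (ex 360/40, em 460/40 nm) gave the dye Kd. Test compound was then titrated into 1 µM RNA plus 1 µM Hoechst. Loss of fluorescence was fit to a competitive binding equation to obtain Kd.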

fully paired RNAs = experiment: Competition dialysis, fully paired RNAs; format: binding; settings: 2 µM RNA, 0.7 µM ligand
Method in brief: as §3

DGCR8Δ = experiment: Competition dialysis, DGCR8Δ; format: binding; settings: 2 µM protein, 0.7 µM ligand
Method in brief: as §3

[7] = COS7 cells expressing r(CGG)60, 100 µM
[8] = COS7 cells expressing r(CGG)60, 500 µM
[9] = cells that do not express r(CGG)60

Cc1c2cc[n+](CCN3CCCCC3)cc2c(C)c2c1[nH]c1ccc(O)cc12 [1a, 9-hydroxy-5,11-dimethyl-2-(2-(piperidin-1-yl)ethyl)-6H-pyrido[4,3-b]carbazol-2-ium]
Effect on cTNT alternative splicing [1]: did not affect
Improvement of SMN2 splicing defects ([2]; COS7 cells expressing r(CGG)60, 20 µM): improvement of SMN2 splicing defects can be observed
SMN2 pre-mRNA splicing level relative to wild type [2, 7]: approximately 70 % of wild type
SMN2 pre-mRNA splicing [2, 8]: restores pre-mRNA splicing to levels wild type
SMN2 pre-mRNA splicing defects ([2]; COS7 cells, CGG 60X mini-gene, Figure 4A): improves SMN2 pre-mRNA splicing defects
Effect on SMN2 splicing [2, 9]: No statistically significant effect
Binding to r(CGG)12 (r(CGG)12): binds tightly
Effect on PLEKHH2 alternative splicing [3]: did not affect
Improvement of Bcl-x splicing dysregulation [4, 7]: Statistically significant improvement
Bcl-x splicing [4, 8]: restoration of wild type splicing patterns
Bcl-x pre-mRNA splicing defects ([4]; COS7 cells, CGG 60X mini-gene, Figure 4B): improves Bcl-x pre-mRNA splicing defects
Effect on Bcl-x splicing [4, 9]: No statistically significant effect
Percentage displacement at 25 µM (r(CGG)12-DGCR8Δ complex; 25 µM compound, protein displaced from r(CGG)12): 85 ± 1%
IC50 (r(CGG)12-DGCR8Δ complex; read-out: IC50 for disruption of the r(CGG)12-DGCR8Δ complex, TR-FRET assay): 13 ± 0.4 µM
Size and number of r(CGG)exp nuclear foci [5]: reduces the size and the number of foci; also recorded: decreases r(CGG)^exp-protein aggregates
Kd [6]: 0.076 ± 0.004 µM
Amount of ligand partitioned into fully paired RNAs relative to r(CGG)12 (fully paired RNAs): less than half
Binding to DGCR8Δ (DGCR8Δ): very little binding
